From ChEMBL document CHEMBL4808178 (J Med Chem, 2021)
Calls of active or inactive are those of the source. The rule behind the calls is not given here.

Legend:
[1] = target: Epidermal growth factor receptor (Homo sapiens) (UniProt P00533); assay: Inhibition of EGFR (unknown origin) assessed as residual activity at 1 uM relative to control
How it was run: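 Single-concentration screen at 1 μmol/L against a panel of 208 kinases, run as a commercial service; activity expressed relative to control.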

[2] = target: Serine/threonine-protein kinase PLK1 (Homo sapiens) (UniProt P53350); assay: Inhibition of PLK1 (unknown origin) assessed as residual activity at 1 uM relative to control
How it was run: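 Commercial profiling service against a 208-kinase panel; single concentration 1 μmol/L; residual kinase activity expressed relative to control.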

T-24 = assay: Cytotoxicity against human T24 cells assessed as reduction in cell viability incubated for 72 hrs by MTT assay; assay type: functional, cell-based; conditions: T-24, 72 h
How it was run: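 About 5 × 10³ cells/well, seeded overnight at 37 °C, 5% CO₂, in DMEM or RPMI-1640 with 10% FBS and antibiotics. DMSO-dissolved compounds diluted in medium, exposure 72 h.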

HCT-116 [3] = assay: Inhibition of cell stemness in human HCT116 cells assessed as inhibition of CD44+/CD133+ expression at 20 uM after 24 hrs by flow cytometry analysis; assay type: functional
How it was run: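 ALDH⁺ HCT-116 subpopulation sorted by flow cytometry; 2 × 10⁵ cells/well seeded overnight at 37 °C, 5% CO₂; treated 20 μM for 24 h (vehicle DMSO); stained with PE anti-CD133 and FITC anti-CD44 30 min; CD44⁺/CD133⁺ read by flow cytometry.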

HCT-116 [4] = assay: Inhibition of cell stemness in human HCT116 cells assessed as reduction in SOX2 mRNA transcription levels at 20 uM after 24 hrs by RT-qPCR analysis; assay type: functional, cell-based
How it was run: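 Sorted ALDH⁺ HCT-116 cells treated 24 h; TRIZOL RNA, one-step RT-qPCR (RT 10 min 55 °C; 95 °C 1 min; 39 cycles 95 °C 10 s/60 °C 30 s) with melting-curve check; β-actin reference; fold change by 2^−ΔΔCt; t test, mean ± SD, n = 3.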

HCT-116 [5] = assay: Inhibition of cell stemness in human HCT116 cells assessed as morphological alterations at 5 uM after 10 days by microscopic analysis; assay type: functional, cell-based; conditions: time 10.0 day
How it was run: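 Sorted ALDH⁺ HCT-116 cells, 800/well, in serum-free DMEM with B27 (1:50), EGF 20 ng/mL, β-FGF 10 ng/mL; co-incubated with compound (5 μM) or DMSO vehicle for 10 days; sphere number, diameter and morphology scored from microscopy images; mean ± SD, n = 3.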

[6] = target: Glycogen synthase kinase-3 beta (Homo sapiens) (UniProt P49841); assay: Inhibition of GSK3beta phosphorylation at serine 9 in human HCT-116 cells after 24 hrs by Western blot analysis; assay type: cell-based; conditions: dose 5-20 µM
How it was run: (§1)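 HCT-116 cells at 2 × 10⁵ cells/mL in DMEM/10% FBS, grown 12 h at 37 °C, then treated 24 h (vehicle DMSO). Lysates quantified by BCA, run on 10% SDS-PAGE, PVDF transfer, blocked in 5% milk/TBST, primary antibodies 4 °C overnight, HRP secondary 2 h, chemiluminescent detection; normalized to β-actin, n = 3.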

HCT-116 [7] = assay: Effect on Wnt/beta-Catenin signaling in human HCT116 cells assessed as reduction in cyclin-D1 mRNA level at 20 uM after 24 hrs by RT-qPCR analysis; assay type: functional, cell-based
How it was run: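 HCT-116 cells treated 24 h; total RNA by TRIZOL, one-step RT-qPCR: 55 °C 10 min, 95 °C 1 min, then 39 cycles of 95 °C 10 s and 60 °C 30 s, with melting-curve and no-template controls. β-Actin as internal standard; relative expression by 2^−ΔΔCt, mean ± SD (n = 3).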

HCT-116 [8] = assay: Effect on Wnt/beta-Catenin signaling in human HCT116 cells assessed as upregulation of DKK1 protein level after 24 hrs by Western blotting analysis; assay type: functional, cell-based; conditions: dose 5-20 µM; how it was run: as §1
HCT-116 [9] = assay: Induction of apoptosis in human HCT116 cells assessed as viable cells at 10 uM after 24 hrs by annexin V-FITC/propidium iodide staining based flow cytometry (reference value: 88.3%); assay type: functional; conditions: read-out: Activity
HCT-116 [10] = assay: Induction of cell cycle arrest in human HCT116 cells assessed as accumulation at S phase at 20 uM after 24 hrs by propidium iodide-staining based flow cytometry (reference value: 36.43%); assay type: functional
HCT-116 [11] = assay: Induction of apoptosis in human HCT116 cells assessed as down regulation of pro-caspase 9 level at 20 uM incubated for 24 hrs by Western blot analysis; assay type: functional, cell-based; how it was run: as §1
HCT-116 [12] = assay: Induction of apoptosis in human HCT116 cells assessed as down regulation of total PARP at 20 uM incubated for 24 hrs by Western blot analysis; assay type: functional, cell-based; how it was run: as §1
[13] = Volume of distribution in Sprague-Dawley rat at 25 mg/kg, po measured up to 48 hrs by LC-MS/MS analysis; assay type: ADME, organism-based; conditions: in vivo
How it was run: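 Overnight-fasted male SD rats (250−270 g, n = 3/group), single oral 25 mg/kg in 5% CMC-Na (reference sodium salt in phosphate buffer); plasma at 0.25–48 h (12 timepoints), stored −40 °C; LC−MS/MS with internal-standard calibration 3–3000 ng/mL; parameters fitted by model.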

[14] = Toxicity in BALB/c mouse xenografted with human HCT116 cells assessed as change in body weight at 60 to 90 mg/kg, po administered twice daily for 4 weeks and measured every 3 days; assay type: organism-based, HCT-116; conditions: in vivo, 672 h, dose 60-90 mg/kg
How it was run: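 Male 5-week BALB/c nude mice (16−18 g), 0.2 mL of 5 × 10⁷ cells/mL HCT-116 injected into right armpit; at ~100 mm³ randomized, 5/group; intragastric 60 or 90 mg/kg twice daily for 4 weeks; tumor volume and body weight every 3 days; after sacrifice heart, liver, spleen, lung, kidney HE-stained.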

Sequence of Serine/threonine-protein kinase PLK1 (Homo sapiens) (P53350 whole entry): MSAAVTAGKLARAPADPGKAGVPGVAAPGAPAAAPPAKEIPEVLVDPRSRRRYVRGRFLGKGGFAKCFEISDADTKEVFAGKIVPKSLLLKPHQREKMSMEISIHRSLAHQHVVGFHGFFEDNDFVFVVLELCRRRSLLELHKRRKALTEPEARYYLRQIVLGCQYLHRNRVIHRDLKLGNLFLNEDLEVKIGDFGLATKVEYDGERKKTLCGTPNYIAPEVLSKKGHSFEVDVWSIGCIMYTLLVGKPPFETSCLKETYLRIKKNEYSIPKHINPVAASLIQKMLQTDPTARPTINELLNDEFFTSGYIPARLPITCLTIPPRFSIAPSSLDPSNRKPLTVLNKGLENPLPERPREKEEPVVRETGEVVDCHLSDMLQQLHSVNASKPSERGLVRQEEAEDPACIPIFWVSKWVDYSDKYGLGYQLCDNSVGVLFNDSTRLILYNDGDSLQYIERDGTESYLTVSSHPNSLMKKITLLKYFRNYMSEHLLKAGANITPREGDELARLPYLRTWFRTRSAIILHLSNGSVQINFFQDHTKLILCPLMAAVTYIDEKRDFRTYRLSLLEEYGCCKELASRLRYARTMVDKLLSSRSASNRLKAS
Sequence of Epidermal growth factor receptor (Homo sapiens) (P00533 whole entry): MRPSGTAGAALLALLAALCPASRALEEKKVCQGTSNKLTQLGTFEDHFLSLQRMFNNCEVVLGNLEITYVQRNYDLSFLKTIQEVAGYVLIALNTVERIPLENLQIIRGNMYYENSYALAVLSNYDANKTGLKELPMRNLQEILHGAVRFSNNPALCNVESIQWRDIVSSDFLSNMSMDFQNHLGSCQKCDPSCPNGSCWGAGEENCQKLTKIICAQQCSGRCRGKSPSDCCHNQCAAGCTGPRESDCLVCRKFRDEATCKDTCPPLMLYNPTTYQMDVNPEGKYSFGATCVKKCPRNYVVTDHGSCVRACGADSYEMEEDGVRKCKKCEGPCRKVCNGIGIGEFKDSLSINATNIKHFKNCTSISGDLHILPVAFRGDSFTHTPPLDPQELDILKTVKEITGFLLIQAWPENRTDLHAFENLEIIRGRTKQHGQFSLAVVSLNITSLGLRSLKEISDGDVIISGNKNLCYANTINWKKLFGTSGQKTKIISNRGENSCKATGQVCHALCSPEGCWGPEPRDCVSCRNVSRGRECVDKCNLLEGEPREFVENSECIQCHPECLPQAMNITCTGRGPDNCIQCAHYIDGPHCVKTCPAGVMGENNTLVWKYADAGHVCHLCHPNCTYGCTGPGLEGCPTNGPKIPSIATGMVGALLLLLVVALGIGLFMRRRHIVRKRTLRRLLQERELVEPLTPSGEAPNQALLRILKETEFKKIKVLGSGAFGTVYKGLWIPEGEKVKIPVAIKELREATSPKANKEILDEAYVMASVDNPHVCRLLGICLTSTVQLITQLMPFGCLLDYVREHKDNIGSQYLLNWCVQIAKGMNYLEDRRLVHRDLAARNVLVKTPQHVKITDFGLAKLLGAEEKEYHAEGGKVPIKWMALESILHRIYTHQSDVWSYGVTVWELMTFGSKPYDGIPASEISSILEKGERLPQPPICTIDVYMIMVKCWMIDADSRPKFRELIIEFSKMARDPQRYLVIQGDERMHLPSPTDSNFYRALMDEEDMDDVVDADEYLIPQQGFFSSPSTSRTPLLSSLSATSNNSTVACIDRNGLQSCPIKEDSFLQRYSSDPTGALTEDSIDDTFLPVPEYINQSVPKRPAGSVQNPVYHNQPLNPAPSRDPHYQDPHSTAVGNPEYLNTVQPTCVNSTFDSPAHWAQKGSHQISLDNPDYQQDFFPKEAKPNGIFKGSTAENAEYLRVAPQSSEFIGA
Sequence of Glycogen synthase kinase-3 beta (Homo sapiens) (P49841 whole entry, looked up): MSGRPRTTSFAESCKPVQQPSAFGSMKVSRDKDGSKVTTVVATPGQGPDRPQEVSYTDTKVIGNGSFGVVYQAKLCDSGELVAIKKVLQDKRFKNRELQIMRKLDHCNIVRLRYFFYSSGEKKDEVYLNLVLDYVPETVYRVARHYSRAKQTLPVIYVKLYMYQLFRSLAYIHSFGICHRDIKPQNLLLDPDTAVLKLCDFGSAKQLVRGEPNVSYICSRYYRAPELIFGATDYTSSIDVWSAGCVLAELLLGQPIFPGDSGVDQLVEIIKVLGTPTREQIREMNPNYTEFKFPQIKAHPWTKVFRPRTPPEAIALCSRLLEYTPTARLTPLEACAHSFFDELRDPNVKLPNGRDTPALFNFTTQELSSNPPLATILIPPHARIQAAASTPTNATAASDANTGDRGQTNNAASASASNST

O=C(NCCO)c1ccc2c(c1)nc(Nc1cccc(Cl)c1)c1ccncc12
Activity [1]: 34.1% | Activity [2]: 40.5% | IC50 (T-24): 6.1 µM | inhibition at 20 µM (HCT-116 [3]): 84% | inhibition (HCT-116 [4]): Active | inhibition (HCT-116 [5]): Active | inhibition [6]: Dose-Dependent Effect | Activity (HCT-116 [7]): Active | Activity (HCT-116 [8]): Dose-Dependent Effect | viability at 10 µM (HCT-116 [9]): 56.4% | Activity (HCT-116 [10]): 5.36% | Activity (HCT-116 [11]): Active | Activity (HCT-116 [12]): Active | Vd [13]: 2.77 L/kg | Activity [14]: Non-Toxic
